{"source": "ChEMBL document CHEMBL3763097", "about": "“Synthesis and biological evaluation of 5,10-dihydro-11H-dibenzo[b,e][1,4]diazepin-11-one structural derivatives as anti-cancer and apoptosis inducing agents” (Eur J Med Chem, 2016)", "key": {"A549 [1]": {"system": "A549", "test": "Induction of reactive oxygen species generation in human A549 cells at 0.5 to 2 uM after 48 hrs by carboxy-DCFDA staining based spectrofluorometry relative to control", "assay_type": "functional"}, "MDA-MB-231 [2]": {"system": "MDA-MB-231", "test": "Antimigratory activity in human MDA-MB-231 cells at 0.5 to 2 uM measured after 24 to 48 hrs by wound healing assay", "assay_type": "functional, cell-based", "method_in_brief": "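Wound-healing assay. Cells were seeded at 5×10^5 per well and grown 24 h to a confluent monolayer, then scratched once across the middle with a sterile pipette tip and washed twice with PBS. Compound was added at 0.5, 1 and 2 µM. Wound closure was photographed by phase-contrast microscopy at 0, 24 and 48 h in three or more random fields.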"}, "A549 [3]": {"system": "A549", "test": "Cell cycle arrest in human A549 cells assessed as accumulation at G2/M phase at 2 uM after 24 to 48 hrs by propidium iodide staining based flow cytometry (reference value: 22.3 to 31%)", "assay_type": "functional", "method_in_brief": "(§1)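 Cells were seeded at 1×10^6 per well and treated 24 h later with 0.5, 1 or 2 µM compound; DMSO-treated cells served as control. Methods give harvest at 48 h (floating plus trypsinised cells); the figure legend says 24 h. Cells were fixed in 70% ethanol for 30 min at 4 °C and stained with PI, Triton X-100 and RNase A for 15 min in the dark. 10000 events were counted by flow cytometry.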"}, "MDA-MB-231 [4]": {"system": "MDA-MB-231", "test": "Induction of reactive oxygen species generation in human MDA-MB-231 cells at 0.5 to 2 uM after 48 hrs by carboxy-DCFDA staining based spectrofluorometry relative to control", "assay_type": "functional"}, "MDA-MB-231 [5]": {"system": "MDA-MB-231", "test": "Induction of apoptosis in human MDA-MB-231 cells assessed as early apoptotic cells at 0.5 uM after 24 hrs by Annexin V-FITC/PI dual staining based flow cytometry (reference value: 0.3%)", "assay_type": "functional"}, "A549 [6]": {"system": "A549", "test": "Induction of apoptosis in human A549 cells assessed as early apoptotic cells at 0.5 uM after 24 hrs by Annexin V-FITC/PI dual staining based flow cytometry (reference value: 5.3%)", "assay_type": "functional"}, "A549 [7]": {"system": "A549", "test": "Induction of apoptosis in human A549 cells assessed as necrotic cells at 2 uM after 24 hrs by Annexin V-FITC/PI dual staining based flow cytometry (reference value: 5.2%)", "assay_type": "functional"}, "MDA-MB-231 [8]": {"system": "MDA-MB-231", "test": "Cell cycle arrest in human MDA-MB-231 cells assessed as accumulation at G2/M phase at 2 uM after 24 to 48 hrs by propidium iodide staining based flow cytometry (reference value: 20.2%)", "assay_type": "functional", "method_in_brief": "as §1"}, "MDA-MB-231 [9]": {"system": "MDA-MB-231", "test": "Disruption of mitochondrial membrane potential in human MDA-MB-231 cells after 48 hrs by Rhodamine-123 staining based spectrofluorometry", "assay_type": "functional, cell-based", "method_in_brief": "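Cells were seeded at 5×10^5 cells/mL overnight and treated with 0.5, 1 and 2 µM compound; the methods say 24 h and the results text says 48 h. Trypsinised cells were washed and stained with rhodamine-123 (2 µM in PBS) for 30 min at room temperature in the dark, washed and read by spectrofluorometer. Data are mean ± SD of three independent experiments.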"}, "MDA-MB-231 [10]": {"system": "MDA-MB-231", "test": "Induction of apoptosis in human MDA-MB-231 cells assessed as late apoptotic cells at 0.5 uM after 24 hrs by Annexin V-FITC/PI dual staining based flow cytometry (reference value: 6.2%)", "assay_type": "functional"}}}
{"smiles": "O=C1c2ccccc2Nc2ccccc2N1Cc1cn(Cc2ccccc2)nn1", "values": [{"measurement": "fold change (FC)", "setting": "A549 [1]", "value": 1.8}, {"measurement": "inhibition", "setting": "MDA-MB-231 [2]", "value": "Dose-dependent effect"}, {"measurement": "Activity", "setting": "A549 [3]", "value": 51.3, "unit": "%"}, {"measurement": "fold change (FC)", "setting": "MDA-MB-231 [4]", "value": 2.09}, {"measurement": "Activity", "setting": "MDA-MB-231 [5]", "value": 16.8, "unit": "%"}, {"measurement": "Activity", "setting": "A549 [6]", "value": 9.4, "unit": "%"}, {"measurement": "Activity", "setting": "A549 [7]", "value": 3.8, "unit": "%"}, {"measurement": "Activity", "setting": "MDA-MB-231 [8]", "value": 63.4, "unit": "%"}, {"measurement": "Activity", "setting": "MDA-MB-231 [9]", "value": "Dose-dependent effect"}, {"measurement": "Activity", "setting": "MDA-MB-231 [10]", "value": 10.1, "unit": "%"}]}
